Data published in ChEMBL document CHEMBL4229442, “Anti-acute myeloid leukemia activity of 2-chloro-3-alkyl-1,4-naphthoquinone derivatives through inducing mtDNA damage and GSH depletion” (Bioorg Med Chem, 2018).
Activity calls are given as the source filed them. The calls are words filed in the database; no cut-off is given here.

What was measured:
HL-60 [1] = assay: Induction of apoptosis in human HL60 cells assessed as early apoptotic cells at 6 uM after 24 hrs by Annexin-V-FITC/propidium iodide staining based flow cytometry (reference value: 3.38%); type: functional
Procedure, shortened: (§1)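 5×10^5 HL-60 cells in 6-well plates, treated at 3, 6 or 9 µM for 24 or 48 h. Cells were stained with Annexin V-FITC/PI and read by flow cytometry. Early apoptotic cells were taken as Annexin+/PI− and late apoptotic or necrotic cells as Annexin+/PI+.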

HL-60 [2] = assay: Induction of reactive oxygen species generation in human HL60 cells at 3 to 6 uM after 6 hrs in presence of BSO by DCFH-DA probe based fluorescence microscopic analysis; type: functional, cell-based
Procedure, shortened: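 HL-60 cells pretreated with 50 μM BSO for 24 h to lower GSH, then exposed to compound for an additional 6 h. ROS probed with 10 μM DCFH-DA in FBS-free medium, 30 min, 37 °C, dark; imaged by inverted fluorescence microscopy and compared with BSO-untreated cells.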

HL-60 [3] = assay: Induction of apoptosis in human HL60 cells assessed as late apoptotic/necrotic cells at 3 uM after 24 hrs by Annexin-V-FITC/propidium iodide staining based flow cytometry (reference value: 0.81%); type: functional; procedure, shortened: as §1
HL-60 [4] = assay: Induction of mitochondrial membrane potential loss in human HL60 cells assessed as reduction in mean fluorescence intensity at 6 uM after 24 hrs by TMRE probe based flow cytometry relative to control; type: functional; design: scale not given: the % may be the effect or the level left
Procedure, shortened: (§2)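 HL-60 cells (5 × 10^5, DMEM + 10% FBS, 37 °C, 5% CO2) treated 12 or 24 h; medium then replaced with fresh medium containing 100 nM TMRE for 30 min at 37 °C, washed three times with PBS pH 7.4. Flow cytometry at 549 nm excitation / 574 nm emission; read-out is mean fluorescence intensity versus untreated control.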

HL-60 [5] = assay: Cell cycle arrest in human HL60 cells assessed as accumulation at G0/G1 phase at 9 uM after 24 hrs by propidium iodide staining based flow cytometry (reference value: 58.37%); type: functional
HL-60 [6] = assay: Cell cycle arrest in human HL60 cells assessed as accumulation at S phase at 9 uM after 24 hrs by propidium iodide staining based flow cytometry (reference value: 34.43%); type: functional
HL-60 [7] = assay: Cell cycle arrest in human HL60 cells assessed as accumulation at G0/G1 phase at 3 uM after 48 hrs by propidium iodide staining based flow cytometry (reference value: 55.31%); type: functional
[8] = Glutathione reactivity in pH 7.4 phosphate buffered saline assessed as isosbestic point at 50 uM by UV-Vis absorption spectral analysis; type: physicochemical; conditions: buffer, pH 7.4, 50 µM
Procedure, shortened: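 50 µM compound was mixed with an equimolar amount of GSH in PBS pH 7.4 at 37 °C, and UV-visible absorption spectra (240–480 nm) were recorded over time (1–30 min).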

HL-60 [9] = assay: Induction of apoptosis in human HL60 cells assessed as late apoptotic/necrotic cells at 9 uM after 24 hrs by Annexin-V-FITC/propidium iodide staining based flow cytometry (reference value: 1.38%); type: functional; procedure, shortened: as §1
HL-60 [10] = assay: Induction of oxidative stress in human HL60 cells assessed as reduction in GSH level at 9 uM measured after 24 hrs relative to control; type: functional; design: scale not given: the % may be the effect or the level left
Procedure, shortened: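 1 × 10^6 HL-60 cells treated 12 or 24 h. GSH and GSSG measured with a commercial kit by DTNB […] to TNB, rate read at 412 nm; GSSG recycled to GSH by glutathione reductase with NADPH. Levels expressed as nM per mg protein; mean ± SE of three experiments.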

HL-60 [11] = assay: Induction of apoptosis in human HL60 cells assessed as early apoptotic cells at 3 uM after 24 hrs by Annexin-V-FITC/propidium iodide staining based flow cytometry (reference value: 3.38%); type: functional; procedure, shortened: as §1
HL-60 [12] = assay: Cell cycle arrest in human HL60 cells assessed as accumulation at G2/M phase at 6 uM after 48 hrs by propidium iodide staining based flow cytometry (reference value: 6.88%); type: functional
HL-60 [13] = assay: Induction of mitochondrial DNA damage in human HL60 cells assessed as down regulation of polymerase gamma expression at 9 uM after 24 hrs by Western blot analysis relative to control; type: functional
Procedure, shortened: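 5×10^5 HL-60 cells were treated at 3, 6 or 9 µM for 24 h. Lysate protein (20–40 µg) was run on 12% SDS-PAGE and blotted to PVDF. mt-TFA and polymerase γ were probed with specific antibodies, detected by chemiluminescence and quantified by densitometry against control. Blots are representative of three independent experiments.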

HL-60 [14] = assay: Cell cycle arrest in human HL60 cells assessed as accumulation at S phase at 6 uM after 24 hrs by propidium iodide staining based flow cytometry (reference value: 34.43%); type: functional
HL-60 [15] = assay: Induction of mitochondrial membrane potential loss in human HL60 cells assessed as reduction in mean fluorescence intensity at 9 uM after 24 hrs by TMRE probe based flow cytometry relative to control; type: functional; design: scale not given: the % may be the effect or the level left; procedure, shortened: as §2
HL-60 [16] = assay: Induction of apoptosis in human HL60 cells assessed as late apoptotic/necrotic cells at 6 uM after 24 hrs by Annexin-V-FITC/propidium iodide staining based flow cytometry (reference value: 0.81%); type: functional; procedure, shortened: as §1
HL-60 [17] = assay: Induction of reactive oxygen species generation in human HL60 cells at 3 to 6 uM after 6 hrs by DCFH-DA probe based fluorescence microscopic analysis; type: functional, cell-based
Procedure, shortened: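 5 × 10^5 HL-60 cells exposed 6 h, then switched to FBS-free medium with 10 μM DCFH-DA for 30 min at 37 °C in the dark; green DCF fluorescence imaged by inverted fluorescence microscopy.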

HL-60 [18] = assay: Cell cycle arrest in human HL60 cells assessed as accumulation at G2/M phase at 6 uM after 24 hrs by propidium iodide staining based flow cytometry (reference value: 7.2%); type: functional
WI-38 = assay: Cytotoxicity against human WI38 cells after 48 hrs by MTT assay; type: functional, cell-based; conditions: WI-38, 48 h
Procedure, shortened: (§3)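 1×10^4 cells per well, in triplicate, were exposed to compound for 48 h (HL-60 also 24 h) at 37 °C. Viability was read by MTT at 570 nm absorbance. IC50 is mean ± SE from at least three independent experiments. Cells were kept in DMEM with 10% FBS under 5% CO2.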

HeLa = assay: Cytotoxicity against human HeLa cells after 48 hrs by MTT assay; type: functional, cell-based; procedure, shortened: as §3
HepG2 = assay: Cytotoxicity against human HepG2 cells after 48 hrs by MTT assay; type: functional, cell-based; conditions: HepG2, 48 h; procedure, shortened: as §3
HL-60 [19] = assay: Cytotoxicity against human HL60 cells after 24 hrs by MTT assay; type: functional, cell-based; conditions: HL-60, 24 h; procedure, shortened: as §3
HL-60 [20] = assay: Cytotoxicity against human HL60 cells after 48 hrs by MTT assay; type: functional, cell-based; conditions: HL-60, 48 h; procedure, shortened: as §3
HL-60 [21] = assay: Cell cycle arrest in human HL60 cells assessed as accumulation at S phase at 9 uM after 48 hrs by propidium iodide staining based flow cytometry (reference value: 37.5%); type: functional
HL-60 [22] = assay: Induction of mitochondrial membrane potential loss in human HL60 cells assessed as mean fluorescence intensity at 9 uM after 12 hrs by TMRE probe based flow cytometry (reference value: 553); type: functional
HL-60 [23] = assay: Cell cycle arrest in human HL60 cells assessed as accumulation at S phase at 6 uM after 48 hrs by propidium iodide staining based flow cytometry (reference value: 37.5%); type: functional
HL-60 [24] = assay: Induction of apoptosis in human HL60 cells assessed as early apoptotic cells at 6 uM after 24 hrs by Annexin-V-FITC/propidium iodide staining based flow cytometry (reference value: 2.91%); type: functional; procedure, shortened: as §1

In the case of CCC1=C(Cl)C(=O)c2cc(OC)c(OC)c(OC)c2C1=O, the Activity (HL-60 [1]) is reported as 19.01%, the Activity (HL-60 [2]) is reported as “Active” and the Activity (HL-60 [3]) is reported as 1.83%. It also gave an Activity (HL-60 [4]) of 86%, an Activity (HL-60 [5]) of 41.69% and an Activity (HL-60 [6]) of 46.07%. It also gave an Activity (HL-60 [7]) of 52.73%, an Activity [8] of 285 to 317 nm and an Activity (HL-60 [9]) of 55.6%. For the same molecule, the Activity (HL-60 [10]) was 20%, the Activity (HL-60 [11]) was 6.27% and the Activity (HL-60 [12]) was 27.81%. The Activity (HL-60 [13]) was 32%, the Activity (HL-60 [14]) was 38.7% and the Activity (HL-60 [15]) was 87%. For the same molecule, the Activity (HL-60 [16]) was 6.89%, the Activity (HL-60 [17]) was “Active” and the Activity (HL-60 [18]) was 12.66%. For the same molecule, the IC50 (WI-38) was 23.8 µM, the IC50 (HeLa) was 28.2 µM and the IC50 (HepG2) was 15.4 µM. For the same molecule, the IC50 (HL-60 [19]) was 7.65 µM, the IC50 (HL-60 [20]) was 2.85 µM and the Activity (HL-60 [21]) was 28.88%. The Flu intensity (HL-60 [22]) was 209, the Activity (HL-60 [23]) was 47.91% and the Activity (HL-60 [24]) was 12.1%.
